Calls of active or inactive are those of the source.
Key:
[1] = target: T1, Androgen receptor (Homo sapiens) (UniProt P10275); test: Inhibition of androgen receptor in human LNCAP cells assessed as decrease in PSA mRNA expression at 5 uM by RT-PCR analysis relative to control; type: cell-based
T1 sequence (whole entry): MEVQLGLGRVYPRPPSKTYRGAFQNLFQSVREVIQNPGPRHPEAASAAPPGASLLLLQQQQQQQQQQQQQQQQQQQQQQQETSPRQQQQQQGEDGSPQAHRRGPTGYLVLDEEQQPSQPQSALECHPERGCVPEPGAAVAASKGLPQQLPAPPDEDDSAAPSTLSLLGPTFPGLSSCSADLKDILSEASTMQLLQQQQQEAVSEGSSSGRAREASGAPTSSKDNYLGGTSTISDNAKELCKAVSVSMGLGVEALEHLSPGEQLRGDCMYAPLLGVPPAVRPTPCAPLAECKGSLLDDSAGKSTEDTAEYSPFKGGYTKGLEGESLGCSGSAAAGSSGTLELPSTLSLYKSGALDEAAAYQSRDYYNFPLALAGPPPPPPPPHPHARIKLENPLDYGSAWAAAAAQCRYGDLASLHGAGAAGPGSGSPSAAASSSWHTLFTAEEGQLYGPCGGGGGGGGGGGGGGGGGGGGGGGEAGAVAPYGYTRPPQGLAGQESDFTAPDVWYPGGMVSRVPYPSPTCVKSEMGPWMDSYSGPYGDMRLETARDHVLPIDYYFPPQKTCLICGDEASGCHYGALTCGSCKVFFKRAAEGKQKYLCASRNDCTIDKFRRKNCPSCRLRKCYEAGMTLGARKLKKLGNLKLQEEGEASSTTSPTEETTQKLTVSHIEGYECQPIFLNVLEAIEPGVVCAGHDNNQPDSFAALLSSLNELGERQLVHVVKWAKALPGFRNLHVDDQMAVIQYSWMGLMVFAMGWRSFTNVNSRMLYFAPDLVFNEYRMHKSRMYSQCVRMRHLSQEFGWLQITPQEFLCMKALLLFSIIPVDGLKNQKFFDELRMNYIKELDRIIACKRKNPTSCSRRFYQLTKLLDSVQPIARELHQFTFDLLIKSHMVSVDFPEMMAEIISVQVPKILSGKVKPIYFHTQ
Outline: (§1)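 LNCaP cells grown in RPMI 1640 with 10% FBS at 37°C. Transcript levels measured by real-time RT-PCR with rRNA as the reference gene. Relative RNA calculated from threshold cycles by the comparative Ct method.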

[2] = target: T1, Androgen receptor (Homo sapiens); test: Inhibition of androgen receptor in human LNCAP cells assessed as decrease in TMPRSS2 mRNA expression at 5 uM by RT-PCR analysis relative to control; type: cell-based; outline: as §1
[3] = target: T2, Androgen receptor (Homo sapiens, UniProt P10275); test: Displacement of Fluormone AL Green from androgen receptor ligand binding domain (unknown origin) after 4 hrs by fluorescence polarization assay
T2 sequence (P10275 whole entry): T1 sequence (whole entry)

[4] = test system: LNCaP; test: Cytotoxicity against human LNCAP cells at 5.56 to 50 uM after 48 hrs by 7-AAD dye-based flow cytometric analysis; type: cell-based
Outline: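 LNCaP cells (RPMI 1640, 10% FBS, 37°C) exposed to compound for 48 h in 10% FBS medium; 1% DMSO as vehicle control. Viable cell count measured by flow cytometry using 7-AAD viability stain.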

[5] = target: T1, Androgen receptor (Homo sapiens); settings: LNCaP, at 0.5 to 3 µM

Row | inhibition [1] | inhibition [2] | IC50 [3] | inhibition [5] | Structure (SMILES) | Activity [4]
1 | Active | Active | – | – | COc1ccc(C(=O)O[C@H]2C(=O)C=CN(C(=O)/C=C/c3ccccc3)[C@@H]2c2ccccc2)cc1 (racemic) | –
2 | 90% | 90% | – | – | CC(C)(C)[Si](C)(C)O[C@H]1C(=O)C=CN[C@@H]1c1ccc2c(c1)OCO2 (racemic) | –
3 | Active | Active | – | – | CC(C)=C[C@@H]1[C@@H](OC(=O)c2ccc(F)cc2C(F)(F)F)C(=O)C=CN1C(=O)Oc1ccccc1 (racemic) | –
4 | Active | Active | – | – | O=C(Cc1ccccc1)O[C@H]1C(=O)C=CN(C(=O)/C=C/c2ccccc2)[C@@H]1c1ccccc1 (racemic) | –
5 | 90% | 90% | – | – | O=C1C=CN(C(=O)Oc2ccccc2)[C@H](c2ccccc2)[C@H]1O (racemic) | –
6 | 90% | 90% | – | – | Cc1csc([C@@H]2[C@@H](OC(=O)N(C)c3ccccc3)C(=O)C=CN2C(=O)c2ccc(C(F)(F)F)nc2)c1 (racemic) | –
7 | 90% | 90% | – | – | CC(C)(C)[Si](C)(C)O[C@H]1C(=O)C=CN(C(=O)C2CC2)[C@@H]1c1ccc2c(c1)OCO2 (racemic) | –
8 | 90% | 90% | – | – | CC(C)(C)[Si](C)(C)O[C@H]1C(=O)C=CN(C(=O)c2ccc(C(F)(F)F)nc2)[C@@H]1c1ccc2c(c1)OCO2 (racemic) | –
9 | 90% | 90% | – | – | CC(C)(C)[Si](C)(C)O[C@H]1C(=O)C=CN(C(=O)Oc2ccccc2)[C@@H]1c1ccc2c(c1)OCO2 (racemic) | –
10 | 90% | 90% | – | – | O=C1C=CN(C(=O)Oc2ccccc2)[C@H](c2ccccc2)C1 (racemic) | –
11 | 90% | 90% | – | – | Cc1csc([C@@H]2[C@@H](OC(=O)N(C)c3ccccc3)C(=O)C=CN2C(=O)Oc2ccccc2)c1 (racemic) | –
12 | 90% | 90% | – | – | CC(C)(C)[Si](C)(C)O[C@H]1C(=O)C=CN(C(=O)Cc2ccccc2)[C@@H]1c1ccc2c(c1)OCO2 (racemic) | –
13 | 90% | 90% | – | – | Cc1csc([C@H]2NC=CC(=O)[C@@H]2OC(=O)N(C)c2ccccc2)c1 (racemic) | –
14 | 90% | 90% | – | – | CC(C)(C)[Si](C)(C)O[C@H]1C(=O)C=CN(C(=O)Oc2ccccc2)[C@@H]1c1ccccc1 (racemic) | –
15 | Active | Active | – | – | C[C@@H]1[C@@H](OC(=O)c2ccc(F)cc2C(F)(F)F)C(=O)C=CN1C(=O)Oc1ccccc1 (racemic) | –
16 | 90% | 90% | – | – | Cc1csc([C@@H]2[C@@H](OC(=O)N(C)c3ccccc3)C(=O)C=CN2C(=O)C2CC2)c1 (racemic) | –
17 | Active | Active | – | – | O=C(O[C@H]1C(=O)C=CN(C(=O)Oc2ccccc2)[C@@H]1c1cccc(-c2ccccc2)c1)c1ccc(F)cc1C(F)(F)F (racemic) | –
18 | 90% | 90% | – | – | O=C(O[C@H]1C(=O)C=CN(C(=O)c2ccccc2)[C@@H]1c1ccccc1)c1ccc(F)cc1C(F)(F)F (racemic) | –
19 | Active | Active | – | – | O=C(O[C@H]1C(=O)C=CN(C(=O)Oc2ccccc2)[C@@H]1c1cc(F)cc(F)c1)c1ccc(F)cc1C(F)(F)F (racemic) | –

Row | inhibition [1] | inhibition [2] | IC50 [3] | inhibition [5] | Structure (SMILES) | Activity [4]
20 | Active | Active | – | – | Cc1csc([C@@H]2[C@@H](OC(=O)c3ccc(F)cc3C(F)(F)F)C(=O)C=CN2C(=O)Oc2ccccc2)c1 (racemic) | –
21 | 90% | 90% | – | – | Cc1csc([C@@H]2[C@@H](O)C(=O)C=CN2C(=O)Oc2ccccc2)c1 (racemic) | –
22 | 90% | 90% | – | – | O=C1C=CN(C(=O)Oc2ccccc2)[C@H](c2ccc(-c3ccccc3)cc2)C1 (racemic) | –
23 | Active | Active | – | – | O=C(O[C@H]1C(=O)C=CN(C(=O)/C=C/c2ccccc2)[C@@H]1c1ccccc1)c1ccc(Cl)cc1 (racemic) | –
24 | Active | Active | – | – | CC(C)[C@@H]1[C@@H](OC(=O)c2ccc(F)cc2C(F)(F)F)C(=O)C=CN1C(=O)Oc1ccccc1 (racemic) | –
25 | Active | Active | – | – | N#Cc1ccc(C(=O)O[C@H]2C(=O)C=CN(C(=O)/C=C/c3ccccc3)[C@@H]2c2ccccc2)cc1 (racemic) | –
26 | Active | Active | – | – | O=C(O[C@H]1C(=O)C=CN(C(=O)/C=C/c2ccccc2)[C@@H]1c1ccccc1)c1ccccc1C(F)(F)F (racemic) | –
27 | 90% | 90% | – | – | O=C1C=CN(C(=O)c2ccccc2)[C@H](c2ccccc2)[C@H]1O (racemic) | –
28 | Active | Active | – | – | O=C(/C=C/c1cccc(C(F)(F)F)c1)O[C@H]1C(=O)C=CN(C(=O)/C=C/c2ccccc2)[C@@H]1c1ccccc1 (racemic) | –
29 | Active | Active | – | – | O=C(O[C@H]1C(=O)C=CN(C(=O)Oc2ccccc2)[C@@H]1c1ccc2c(c1)OCO2)c1ccc(F)cc1C(F)(F)F (racemic) | –
30 | Active | Active | – | – | N#Cc1cccc(C(=O)O[C@H]2C(=O)C=CN(C(=O)/C=C/c3ccccc3)[C@@H]2c2ccccc2)c1 (racemic) | –
31 | 90% | 90% | – | – | O=C1C=CN(C(=O)Oc2ccccc2)[C@H](c2ccc3c(c2)OCO3)[C@H]1O (racemic) | –
32 | 90% | 90% | – | – | O=C1C=CN[C@H](c2ccccc2)[C@H]1O (racemic) | –
33 | Active | Active | – | – | O=C(O[C@H]1C(=O)C=CN(C(=O)Oc2ccccc2)[C@@H]1c1ccccc1)c1ccc(F)cc1C(F)(F)F (racemic) | –
34 | Active | Active | 30.1 µM | inactive | O=C(O[C@H]1C(=O)C=CN(C(=O)/C=C/c2ccccc2)[C@@H]1c1ccccc1)c1ccc(F)cc1C(F)(F)F (racemic) | Non-toxic
35 | 90% | 90% | – | – | O=C1C=CN(C(=O)Oc2ccccc2)[C@H](c2cccc(-c3ccccc3)c2)[C@H]1O (racemic) | –
36 | Active | Active | – | – | O=C1C=CN(C(=O)/C=C/c2ccccc2)[C@H](c2ccccc2)[C@H]1O (racemic) | –
37 | Active | Active | – | – | O=C(O[C@H]1C(=O)C=CN(C(=O)/C=C/c2ccccc2)[C@@H]1c1ccccc1)C1CC1 (racemic) | –
